PGC1a Ac signal: compounds raising PGC1a acetylation signal, primary screen, PGC1a modulator project, cell-based, U2OS, AlphaScreen, signal-increasing mode | overnight | activation, % at 15.6 µM | 0.21% of 350,000 active;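 active means every replicate reaching activation of at least 50%, whatever the mean replicate activation; inconclusive means replicates that disagree or another doubt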;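 further: hits raise the AlphaScreen acetylation signal above neutral controls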
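Test system: U2OS cells expressing flag-PGC1a plus GCN5; Amount: 7000 U2OS cells per well; Compound: single test concentration per compound; Incubation: compound overnight at 37 °C, each detection step 1 h RT; Signal: AlphaScreen lysate read.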
G6PC hep suppr: suppressors of forskolin-stimulated G6PC mRNA, dose response, PGC-1a acetylation activator project, cell-based, hepatocytes, RT-qPCR, cherry-picked samples; shares compounds with PGC1a Ac signal; primary mouse hepatocytes; G6PC suppression (normalized activity, % of positive control; higher = more suppression), % at 26 µM; 240 tested, under 10 active; AID 743463, 2014;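 active means dose curves showing G6PC suppression whose half-maximal dose is at most twice the top valid dose; inconclusive means flat curves with moderate negative activity, or unreliable fits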;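 further: G6PC expression relative to GAPDH housekeeping gene as delta delta Ct; 0% = median of neutral control wells and 100% = median of positive control wells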
PCK1 hep suppr: suppression of PCK1 mRNA in primary hepatocytes, dose response, PGC-1a acetylation activator project, cell-based, primary mouse hepatocytes, RT-qPCR, cherry-pick. PCK1 expression decrease, unspecified at 26 µM. AID 743465, 2014. forskolin-stimulated. shares compounds with PGC1a Ac signal. 230 tested, under 10 active;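 active means compounds lowering PCK1 expression whose fitted half-maximal concentration is at most twice the top tested dose; inconclusive means flat fit with moderate opposite-direction effect, or poor fit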;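 further: values are delta delta Ct of PCK1 relative to GAPDH; higher delta delta Ct means lower PCK1 expression so positive values indicate hits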
PGC1a hep suppr: suppression of PGC-1a mRNA in primary hepatocytes, dose response, PGC-1a acetylation activator project, cell-based, primary mouse hepatocytes, RT-qPCR, cherry-pick | shares compounds with PGC1a Ac signal | PGC-1a mRNA qPCR, forskolin; top dose 26 µM | max activity (PGC-1a expression decrease), % | 240 tested, under 10 active | AID 743467, 2014;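 active means compound lowering PGC-1a expression with fitted half-maximal concentration at most twice its top tested dose; inconclusive means flat curve with moderate opposite-direction effect, or poor fit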;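 further: 0% = neutral control wells median and 100% = positive control wells median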
* hit, by the source's call; i = inactive; ? = inconclusive; · = not tested or not shown; [ ] = another dose, or the depositor's remark. A selection follows.

SMILES	PGC1a Ac signal	G6PC hep suppr	PCK1 hep suppr	PGC1a hep suppr
Cc1cccc(-n2c(=O)cc(N3CCN(c4ccc(F)cc4)CC3)[nH]c2=O)c1	-55	·	·	·
O=C(Cc1ccccc1)Nc1nc(-c2ccc(F)c(F)c2)cs1	62*	70	59	83
O=C(c1cccc(F)c1)N1CCN(C(=O)c2cc(-c3ccc(Cl)cc3Cl)on2)CC1	-43	·	·	·
CCCCN(C(=O)CCC(=O)Nc1cc(C)on1)C(C(=O)NC1CCCC1)c1ccc(OC)cc1 (centres undefined)	-46	·	·	·
O=C(CN1CCC(n2nnc3cc(C(F)(F)F)ccc32)CC1)NCc1cccs1	·	14	22	52
COC(=O)c1cccc(NC(=O)CSc2nnc(C)n2C)c1	-47	·	·	·
COc1ccc(-c2cc(-c3ccccc3)c(C#N)c(S(C)=O)n2)cc1 (centres undefined)	-85	·	·	·
COCCN(C)Cc1nc(C(c2ccccc2)c2ccccc2)no1	-52	·	·	·
O=C(/C(=C/O)N=Nc1ccccc1)c1ccco1	-42	·	·	·
O=C(Nc1ccc(F)cc1)c1sc2cc(C(F)(F)F)cnc2c1-c1cccs1	-114	·	·	·
CN(C)C(=O)C[C@@H]1C=C[C@@H](NS(=O)(=O)c2ccccc2)[C@@H](CO)O1	-54	·	·	·
CC(C)C(c1nnnn1Cc1ccccc1)N(Cc1ccco1)Cc1cccs1 (centres undefined)	91*	316	67	95
O=C(/C=C/c1ccccc1)CC(O)(c1ccccc1)C(F)(F)F (centres undefined)	-42	·	·	·
O=C(NCc1ccccc1)C1Cc2c(-c3ccc(Cl)cc3)ccnc2O1 (centres undefined)	69*	214	-2.3	63
Cc1ccc(-n2nc3ccc(N)cc3n2)cc1	-52	·	·	·
O=C(O)CC1S/C(=N/N=C/c2ccc(Br)cc2)N(c2ccccc2)C1=O (centres undefined)	-75	·	·	·
O=c1[nH]c(/C=C/c2ccc([N+](=O)[O-])cc2)c([N+](=O)[O-])c(=O)[nH]1	-43	·	·	·
C[C@@H]1CN([C@@H](C)CO)C(=O)c2cccc(NC(=O)C3CCCCC3)c2O[C@@H]1CN(C)CC1CCCCC1	-44	·	·	·
Cc1cc2c(cc1S(=O)(=O)N1CCc3ccccc31)NC(=O)CO2	?	·	19	15
O=C(COc1ccc(Cl)cc1)NCCCNC(=O)c1cccnc1	112*	-17	11	58
CC1CC1C(=O)N(C)CC(=O)Nc1cccc(F)c1 (centres undefined)	78*	·	·	·
O=C(NCc1cccnc1)C1CC(=O)N(C2CCCCC2)C1 (centres undefined)	-44	·	·	·
COCC(=O)NCc1nc2ccccc2n1Cc1ccccc1F	-47	·	·	·
Cc1ccc(C(=O)c2cncc(Br)c2)cc1	-42	·	·	·
Cc1nnc(Nc2ccc3c(c2)OCO3)c2ccccc12	84*	·	·	·
SMILES	PGC1a Ac signal	G6PC hep suppr	PCK1 hep suppr	PGC1a hep suppr
Cc1noc(C)c1S(=O)(=O)N1CCCC(C(=O)NCC2CCCO2)C1 (centres undefined)	-50	·	·	·
O=C1CN(C(=O)COC(=O)/C=C/c2ccco2)c2ccccc2N1	-40	·	·	·
O=C1C(Cl)=C(N2CCOCC2)C(=O)N1CCc1ccccc1	-42	·	·	·
NC(=O)C1CCCc2c1[nH]c1ccc(Cl)cc21 (centres undefined)	·	1	-3	11
O=C(NCc1cccnc1)c1ccc(NC(=O)c2ccc(Br)cc2)cc1	84*	368	254	117
CN(C)C(=O)C[C@@H]1CC[C@@H]2[C@H](COC[C@@H](O)CN2C(=O)C2CCOCC2)O1	-56	·	·	·
COc1cccc(S(=O)(=O)N[C@H]2CC[C@H](CC(=O)NCc3ccc(F)cc3)O[C@@H]2CO)c1	-55	·	·	·
Fc1cccc(CN2C[C@@H]3N[C@H](C2)[C@@H]3c2ccc(-c3cccc(F)c3)cc2)c1	-99	·	·	·
COCCn1c(SC(C)C(=O)Nc2ncc(Cl)cc2Cl)nc2ccccc21 (centres undefined)	-44	·	·	·
Nc1c(C(=O)Nc2ccccc2)c2nc3ccccc3nc2n1CCCN1CCOCC1	57*	197	106	-12
Cn1c(CN2CCCC2)nc2cc(NC(=O)COc3ccc(Cl)cc3)ccc21	-52	·	·	·
O=C(C[C@@H]1C=C[C@@H](NC(=O)Nc2ccc(F)cc2)[C@@H](CO)O1)NCCN1CCCC1	-48	·	·	·
CC(=O)N(C1=C(N2CCOCC2)C(=O)c2ccccc2C1=O)c1ccc(C(=O)O)cc1	-40	·	·	·
CCC(=O)N[C@H]1CC[C@H](CCNC(=O)Nc2ccc(C(F)(F)F)cc2)O[C@H]1CO	-60	·	·	·
CN1C[C@H](C(=O)N[C@]2(C)O[C@@]3(O)[C@@H]4CCCN4C(=O)[C@H](Cc4ccccc4)N3C2=O)CC2c3cccc4[nH]cc(c34)C[C@H]21 (some centres undefined)	-43	·	·	·
CCS(=O)(=O)N[C@H]1C=C[C@H](CC(=O)N2CCCCC2)O[C@H]1CO	-43	·	·	·
CC(C)(C)NC(=O)c1ccc(Sc2ccccc2)c([N+](=O)[O-])c1	-81	·	·	·
CO[C@H]1CN(C)C(=O)c2cc(NC(=O)Nc3ccc(Cl)cc3)ccc2OC[C@H](C)NC[C@@H]1C	-43	·	·	·
O=C(C1CCC1)N1CCN(S(=O)(=O)c2ccccc2)CC1	?	11	1.2	118
CCCCCC(=O)N1C[C@H](n2cc(-c3ccc(F)cc3)nn2)[C@@H](O)C[C@@H]1c1ccc(C)cc1	-67	·	·	·
Cn1nnnc1SC1CC(=O)N(c2ccccc2)C1=O (centres undefined)	-44	·	·	·
Cc1ccc(C(=O)c2c[nH]c(C(=O)NCc3cccnc3)c2)cc1	75*	18	156	37
CCOC(=O)C1CCCN(C(=O)CSc2ccc(Br)cc2)C1 (centres undefined)	-78	·	·	·
CN1CCN(c2ccc([N+](=O)[O-])cc2C(=O)Nc2ccccc2)CC1	-46	·	·	·
O=C(Cc1ccc(Cl)cc1)c1c[nH]c(C(=O)NCc2cccnc2)c1	65*	127	233	52
SMILES	PGC1a Ac signal	G6PC hep suppr	PCK1 hep suppr	PGC1a hep suppr
CCC(=O)N(C)C[C@@H]1Oc2cc(C#Cc3cccnc3)ccc2S(=O)(=O)N([C@H](C)CO)C[C@H]1C	-29	·	·	·
O=C(N/N=C/c1ccc2c(c1)OCO2)c1cc(-c2ccc(F)cc2)nc2ccccc12	-49	·	·	·
COC(=O)c1ccc(Cl)c(NC(C)=O)c1	-47	·	·	·
O=C(Nc1cccnc1)c1ccc(Br)s1	?	-8	27	47
C[C@@H]1CN([C@H](C)CO)C(=O)c2c(c3ccccc3n2C)-c2ccccc2CO[C@@H]1CN(C)C(=O)Nc1ccc2c(c1)OCO2	?	9	78	?
Cc1ccc(CCC(=O)Nc2ccc(Cl)cc2)o1	-72	·	·	·
CC(C)(C)C1CCC(CN2C(Nc3ccccc3)=NC[C@@H]2Cc2ccccc2)CC1 (some centres undefined)	-88	·	·	·
CC(=O)c1ccc(NC(=O)CSCC(=O)Nc2ccc3ccccc3c2)cc1	-56	·	·	·
CO[C@H]1CN(C)C(=O)c2ccc(NC(=O)C3CCOCC3)cc2OC[C@@H](C)N(C)C[C@@H]1C	-53	·	·	·
Cc1cc(-c2c(C)[nH]n(-c3ccc(Cl)cc3)c2=O)n(-c2ccccc2)n1	-42	·	·	·
Cc1ccc2[nH]c(=O)c(CN(Cc3ccc4c(c3)OCO4)Cc3nnnn3C3CCCC3)cc2c1	58*	27	85	65
O=C(c1ccco1)N1N=C(c2ccc(Cl)cc2)CC1(O)C(F)(F)F (centres undefined)	-42	·	·	·
Cc1ccccc1-n1nnnc1Sc1nnnn1-c1ccccc1	-46	·	·	·
CC(C)c1ccc(/C=C2\CC/C(=C\C=N\N(C)C)C2=O)cc1	57*	·	·	·
COc1ccc(S(=O)(=O)N2CCOCC2)cc1NC(=O)CCNC(=O)c1ccc([N+](=O)[O-])cc1	419*	·	·	·
CC(C)(C)c1ccc(OCC(=O)NNC(=O)Nc2ccccc2)cc1	-43	·	·	·
